Reference: ChEMBL document CHEMBL1128433, “Novel 1,2-dithiins: synthesis, molecular modeling studies, and antifungal activity” (1995)
Values after ≈ are worked out from the molar mass of the structure shown.

System: Aspergillus fumigatus
Experiment: Antifungal activity against aspergillus fumigatus WM-1
Format: functional
Conditions: not given
Method in brief: (§1)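 A. fumigatus grown on SAB agar 3–4 d at 35 °C; conidia used as inoculum at final 1 × 10^3 cfu/mL. Broth microdilution in SAB broth, 2-fold serial dilutions of compound dissolved in ethanol or DMSO. Incubated 48 h at 35 °C. MIC read by eye as the lowest concentration with no visible growth. Amphotericin B reference.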

| MIC [µg/mL] | SMILES |
| --- | --- |
| 1.6 (≈ 8.45 µM) | OCC1=CC=C(/C=N/O)SS1 |
| 0.2 (≈ 0.989 µM) | O/N=C/C1=CC=C(/C=N/O)SS1 |

System: Cryptococcus neoformans
Experiment: Antifungal activity against cryptococcus neoformans MI-106
Format: functional
Conditions: not given
Method in brief: (§2)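 C. neoformans grown on YM agar 48 h at 35 °C, then 6 h in GYB broth at 35 °C with rotation. Final inoculum 2 × 10^4 cfu/mL. SAB broth microdilution with 2-fold serial dilutions (compound in ethanol or DMSO). Incubated 48 h at 35 °C; MIC read visually as the lowest concentration with no growth. Amphotericin B reference.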

| MIC [µg/mL] | SMILES |
| --- | --- |
| 1.6 (≈ 8.45 µM) | OCC1=CC=C(/C=N/O)SS1 |
| 1.6 (≈ 7.91 µM) | O/N=C/C1=CC=C(/C=N/O)SS1 |

System: Aspergillus fumigatus
Experiment: Antifungal activity against aspergillus fumigatus
Format: functional
Conditions: not given
Method in brief: as §1

| SMILES | MIC [µg/mL] |
| --- | --- |
| O=c1ccccn1CC1=CC=C(CO)SS1 | > 100 |
| OCC1=CC=C(COCC(O)CO)SS1 (stereo not given) | > 100 |
| CC1(C)OCC(COCC2=CC=C(COCC(O)CO)SS2)O1 (stereo not given) | > 100 |
| O=C(OCC1=CC=C(COC(=O)C2CCCC2)SS1)C1CCCC1 | > 250 |
| C#Cc1cccc(OCC2=CC=C(CO)SS2)c1 | 6.3 (≈ 22.8 µM) |
| OCC1=CC=C(CSc2nnnn2-c2ccc(O)cc2)SS1 | 12.5 (≈ 35.5 µM) |
| CC1(C)OCC(COCC2=CC=C(CO)SS2)O1 (stereo not given) | > 100 |
| CC1(C)OCC(COCC2=CC=C(COCC3COC(C)(C)O3)SS2)O1 (stereo not given) | > 100 |
| CO/N=C/C1=CC=C(/C=N/OC)SS1 | 6.3 (≈ 27.4 µM) |
| N#C/C=C/C1=CC=C(CO)SS1 | 6.3 (≈ 31.9 µM) |
| Cc1ccc(S(=O)(=O)NC(=O)OCC2=CC=C(CO)SS2)cc1 | 100 (≈ 268 µM) |
| O=CC1=CC=C(C=O)SS1 | 6.3 (≈ 36.6 µM) |
| O=c1ccc([N+](=O)[O-])cn1CC1=CC=C(CO)SS1 | > 100 |
| OCC1=CC=C(COc2ccc(O)nn2)SS1 | > 100 |
| COC(=O)c1ccccc1OCC1=CC=C(CO)SS1 | 12.5 (≈ 40.3 µM) |
| [N-]=[N+]=NCC1=CC=C(CCl)SS1 | 50 (≈ 228 µM) |
| CN(C)c1cccc(OCC2=CC=C(CO)SS2)c1 | 100 (≈ 338 µM) |
| OCC1=CC=C(COc2cc(C(F)(F)F)ccc2Cl)SS1 | 6.3 (≈ 17.8 µM) |
| OCC1=CC=C(COc2ccccc2O)SS1 | 12.5 (≈ 46.6 µM) |

Stronger by MIC, values ahead:

| MIC [µg/mL] | SMILES |
| --- | --- |
| 1.6 (≈ 5.69 µM) | O=C(OCC1=CC=C(CO)SS1)c1ccncc1 |
| 3.1 (≈ 12.2 µM) | OCC1=CC=C(COc2cccnc2)SS1 |
| 2 (≈ 5.18 µM) | O=C(OCC1=CC=C(COC(=O)c2cccnc2)SS1)c1cccnc1 |
| 0.4 (≈ 1.34 µM) | O=[N+]([O-])c1ccc(OCC2=CC=C(CO)SS2)nc1 |
| 2 (≈ 5.18 µM) | O=C(OCC1=CC=C(COC(=O)c2ccncc2)SS1)c1ccncc1 |
| 2 (≈ 11.3 µM) | OCC1=CC=C(CO)SS1 |
| 3.1 (≈ 11.4 µM) | O=C(OCC1=CC=C(CO)SS1)C1CCCC1 |
| 1.6 (≈ 8.45 µM) | OCC1=CC=C(/C=N/O)SS1 |
| 0.4 (≈ 1.98 µM) | O/N=C/C1=CC=C(/C=N/O)SS1 |

System: Candida albicans
Experiment: Antifungal activity against candida albicans B-311
Format: functional
Conditions: not given
Method in brief: (§3)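 Candida grown 24 h at 35 °C on YM agar, then 6 h at 35 °C with rotation in GYB broth (2% glucose, 1% yeast extract). Final inoculum 2 × 10^3 cfu/mL. 96-well SAB broth microdilution, 2-fold series from ethanol or DMSO solutions. 24 h at 35 °C; MIC = lowest concentration without visible growth. Amphotericin B reference.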

| MIC [µg/mL] | SMILES |
| --- | --- |
| 1.6 (≈ 8.45 µM) | OCC1=CC=C(/C=N/O)SS1 |
| 0.1 (≈ 0.494 µM) | O/N=C/C1=CC=C(/C=N/O)SS1 |

System: Pichia kudriavzevii
Experiment: Antifungal activity against candida krusei GK7831
Format: functional
Conditions: not given
Method in brief: as §3

| MIC [µg/mL] | SMILES |
| --- | --- |
| 6.3 (≈ 33.3 µM) | OCC1=CC=C(/C=N/O)SS1 |
| 6.3 (≈ 31.1 µM) | O/N=C/C1=CC=C(/C=N/O)SS1 |

System: Trichophyton rubrum
Experiment: Antifungal activity against Trichophyton rubrum ATCC 18762
Format: functional
Conditions: not given
Method in brief: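 T. rubrum grown on SAB agar 5–7 d at 25 °C; conidia as inoculum, final 1 × 10^4 cfu/mL. Compounds in ethanol or DMSO, 2-fold serial dilutions in SAB broth in 96-well plates. Incubated 7 d at 25 °C. MIC taken as the lowest concentration with no visible growth versus the growth-control wells. Amphotericin B was the reference.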

| MIC [µg/mL] | SMILES |
| --- | --- |
| 0.8 (≈ 4.23 µM) | OCC1=CC=C(/C=N/O)SS1 |
| 0.05 (≈ 0.247 µM) | O/N=C/C1=CC=C(/C=N/O)SS1 |

System: Candida tropicalis
Experiment: Antifungal activity against candida tropicalis 1525
Format: functional
Conditions: not given
Method in brief: as §3

| MIC [µg/mL] | SMILES |
| --- | --- |
| 6.3 (≈ 33.3 µM) | OCC1=CC=C(/C=N/O)SS1 |
| 1.6 (≈ 7.91 µM) | O/N=C/C1=CC=C(/C=N/O)SS1 |

System: Candida parapsilosis
Experiment: Antifungal activity against candida parapsilosis CP18
Format: functional
Conditions: Lodderomyces parapsilosis
Method in brief: as §3

| MIC [µg/mL] | SMILES |
| --- | --- |
| 3.1 (≈ 16.4 µM) | OCC1=CC=C(/C=N/O)SS1 |
| 0.2 (≈ 0.989 µM) | O/N=C/C1=CC=C(/C=N/O)SS1 |

System: Cryptococcus neoformans
Experiment: Antifungal activity against cryptococcus neoformans
Format: functional
Conditions: not given
Method in brief: as §2

| SMILES | MIC [µg/mL] |
| --- | --- |
| O=c1ccccn1CC1=CC=C(CO)SS1 | 12.5 (≈ 49.3 µM) |
| OCC1=CC=C(COCC(O)CO)SS1 (stereo not given) | > 100 |
| CC1(C)OCC(COCC2=CC=C(COCC(O)CO)SS2)O1 (stereo not given) | > 100 |
| C#Cc1cccc(OCC2=CC=C(CO)SS2)c1 | 1.6 (≈ 5.79 µM) |
| OCC1=CC=C(CSc2nnnn2-c2ccc(O)cc2)SS1 | 6.3 (≈ 17.9 µM) |
| CC1(C)OCC(COCC2=CC=C(CO)SS2)O1 (stereo not given) | > 100 |
| CC1(C)OCC(COCC2=CC=C(COCC3COC(C)(C)O3)SS2)O1 (stereo not given) | > 100 |
| CO/N=C/C1=CC=C(/C=N/OC)SS1 | 1.6 (≈ 6.95 µM) |
| N#C/C=C/C1=CC=C(CO)SS1 | 3.1 (≈ 15.7 µM) |
| Cc1ccc(S(=O)(=O)NC(=O)OCC2=CC=C(CO)SS2)cc1 | 50 (≈ 134 µM) |
| O=CC1=CC=C(C=O)SS1 | 1.6 (≈ 9.29 µM) |
| O=c1ccc([N+](=O)[O-])cn1CC1=CC=C(CO)SS1 | 100 (≈ 335 µM) |
| OCC1=CC=C(COc2ccc(O)nn2)SS1 | > 100 |
| COC(=O)c1ccccc1OCC1=CC=C(CO)SS1 | 6.3 (≈ 20.3 µM) |
| [N-]=[N+]=NCC1=CC=C(CCl)SS1 | 6.3 (≈ 28.7 µM) |
| CN(C)c1cccc(OCC2=CC=C(CO)SS2)c1 | 50 (≈ 169 µM) |
| OCC1=CC=C(COc2cc(C(F)(F)F)ccc2Cl)SS1 | 1.6 (≈ 4.51 µM) |
| OCC1=CC=C(COc2ccccc2O)SS1 | 25 (≈ 93.2 µM) |

Second part, the compound after the results:

| MIC [µg/mL] | SMILES |
| --- | --- |
| 1.6 (≈ 6.32 µM) | OCC1=CC=C(COc2cccnc2)SS1 |
| 0.1 (≈ 0.335 µM) | O=[N+]([O-])c1ccc(OCC2=CC=C(CO)SS2)nc1 |
| 31 (≈ 176 µM) | OCC1=CC=C(CO)SS1 |
| 1.6 (≈ 8.45 µM) | OCC1=CC=C(/C=N/O)SS1 |
| 0.8 (≈ 3.96 µM) | O/N=C/C1=CC=C(/C=N/O)SS1 |

System: Candida albicans
Experiment: Antifungal activity against candida albicans A-26
Format: functional
Conditions: not given
Method in brief: as §3

| MIC [µg/mL] | SMILES |
| --- | --- |
| 1.6 (≈ 8.45 µM) | OCC1=CC=C(/C=N/O)SS1 |
| 0.2 (≈ 0.989 µM) | O/N=C/C1=CC=C(/C=N/O)SS1 |

System: Candida albicans
Experiment: Antifungal activity against candida albicans
Format: functional
Conditions: not given
Method in brief: as §3

| SMILES | MIC [µg/mL] |
| --- | --- |
| O=c1ccccn1CC1=CC=C(CO)SS1 | > 100 |
| OCC1=CC=C(COCC(O)CO)SS1 (stereo not given) | > 100 |
| CC1(C)OCC(COCC2=CC=C(COCC(O)CO)SS2)O1 (stereo not given) | > 100 |
| O=C(OCC1=CC=C(COC(=O)C2CCCC2)SS1)C1CCCC1 | > 250 |
| C#Cc1cccc(OCC2=CC=C(CO)SS2)c1 | 1.6 (≈ 5.79 µM) |
| OCC1=CC=C(CSc2nnnn2-c2ccc(O)cc2)SS1 | 25 (≈ 70.9 µM) |
| CC1(C)OCC(COCC2=CC=C(CO)SS2)O1 (stereo not given) | > 100 |
| CC1(C)OCC(COCC2=CC=C(COCC3COC(C)(C)O3)SS2)O1 (stereo not given) | > 100 |
| CO/N=C/C1=CC=C(/C=N/OC)SS1 | 0.8 (≈ 3.47 µM) |
| N#C/C=C/C1=CC=C(CO)SS1 | 12.5 (≈ 63.4 µM) |
| Cc1ccc(S(=O)(=O)NC(=O)OCC2=CC=C(CO)SS2)cc1 | 100 (≈ 268 µM) |
| O=CC1=CC=C(C=O)SS1 | 1.6 (≈ 9.29 µM) |
| O=c1ccc([N+](=O)[O-])cn1CC1=CC=C(CO)SS1 | > 100 |
| OCC1=CC=C(COc2ccc(O)nn2)SS1 | > 100 |
| COC(=O)c1ccccc1OCC1=CC=C(CO)SS1 | 6.3 (≈ 20.3 µM) |
| [N-]=[N+]=NCC1=CC=C(CCl)SS1 | 25 (≈ 114 µM) |
| CN(C)c1cccc(OCC2=CC=C(CO)SS2)c1 | > 50 |
| OCC1=CC=C(COc2cc(C(F)(F)F)ccc2Cl)SS1 | 1.6 (≈ 4.51 µM) |
| OCC1=CC=C(COc2ccccc2O)SS1 | 6.3 (≈ 23.5 µM) |

Other lines, results leading:

| MIC [µg/mL] | SMILES |
| --- | --- |
| 3.1 (≈ 11 µM) | O=C(OCC1=CC=C(CO)SS1)c1ccncc1 |
| 3.1 (≈ 12.2 µM) | OCC1=CC=C(COc2cccnc2)SS1 |
| 2 (≈ 5.18 µM) | O=C(OCC1=CC=C(COC(=O)c2cccnc2)SS1)c1cccnc1 |
| 0.2 (≈ 0.67 µM) | O=[N+]([O-])c1ccc(OCC2=CC=C(CO)SS2)nc1 |
| 2 (≈ 5.18 µM) | O=C(OCC1=CC=C(COC(=O)c2ccncc2)SS1)c1ccncc1 |
| 16 (≈ 90.8 µM) | OCC1=CC=C(CO)SS1 |
| 6.3 (≈ 23.1 µM) | O=C(OCC1=CC=C(CO)SS1)C1CCCC1 |
| 1.6 (≈ 8.45 µM) | OCC1=CC=C(/C=N/O)SS1 |
| 0.1 (≈ 0.494 µM) | O/N=C/C1=CC=C(/C=N/O)SS1 |
